Assay outcomes (PubChem)
Most compounds without a hit are left out; they make up all but 1.8% or so of the library.
Rev-erbA mod = modulators of Rev-erb alpha DNA binding, primary screen, biochemical, FITC-DNA, fluorescence polarization, uHTS; Rev-erbα–FITC-DNA binding, 90 min; activity, % at 10 µM; 370,000 tested, 0.79% active; AID 1259318, 2017;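 active means activity above about 14%, limit read from the data; passing the limit was not always enough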;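 further: 0% = DMSO wells with 35 nM protein and 100% = DMSO wells with 750 nM protein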
Rin1-Abl PPI inh = inhibitors of Rin1-Abl protein binding, primary screen, biochemical, TR-FRET | Tyrosine-protein kinase ABL1 (Homo sapiens) + Ras and Rab interactor 1 (Homo sapiens), … | inhibition, % at 7.35 µM | AID 588664, 2011 | 360,000 tested, 0.4% active; in the data active means inhibition above about 5%, passing the limit was not always enough
Target sequence (P00519 whole entry, looked up): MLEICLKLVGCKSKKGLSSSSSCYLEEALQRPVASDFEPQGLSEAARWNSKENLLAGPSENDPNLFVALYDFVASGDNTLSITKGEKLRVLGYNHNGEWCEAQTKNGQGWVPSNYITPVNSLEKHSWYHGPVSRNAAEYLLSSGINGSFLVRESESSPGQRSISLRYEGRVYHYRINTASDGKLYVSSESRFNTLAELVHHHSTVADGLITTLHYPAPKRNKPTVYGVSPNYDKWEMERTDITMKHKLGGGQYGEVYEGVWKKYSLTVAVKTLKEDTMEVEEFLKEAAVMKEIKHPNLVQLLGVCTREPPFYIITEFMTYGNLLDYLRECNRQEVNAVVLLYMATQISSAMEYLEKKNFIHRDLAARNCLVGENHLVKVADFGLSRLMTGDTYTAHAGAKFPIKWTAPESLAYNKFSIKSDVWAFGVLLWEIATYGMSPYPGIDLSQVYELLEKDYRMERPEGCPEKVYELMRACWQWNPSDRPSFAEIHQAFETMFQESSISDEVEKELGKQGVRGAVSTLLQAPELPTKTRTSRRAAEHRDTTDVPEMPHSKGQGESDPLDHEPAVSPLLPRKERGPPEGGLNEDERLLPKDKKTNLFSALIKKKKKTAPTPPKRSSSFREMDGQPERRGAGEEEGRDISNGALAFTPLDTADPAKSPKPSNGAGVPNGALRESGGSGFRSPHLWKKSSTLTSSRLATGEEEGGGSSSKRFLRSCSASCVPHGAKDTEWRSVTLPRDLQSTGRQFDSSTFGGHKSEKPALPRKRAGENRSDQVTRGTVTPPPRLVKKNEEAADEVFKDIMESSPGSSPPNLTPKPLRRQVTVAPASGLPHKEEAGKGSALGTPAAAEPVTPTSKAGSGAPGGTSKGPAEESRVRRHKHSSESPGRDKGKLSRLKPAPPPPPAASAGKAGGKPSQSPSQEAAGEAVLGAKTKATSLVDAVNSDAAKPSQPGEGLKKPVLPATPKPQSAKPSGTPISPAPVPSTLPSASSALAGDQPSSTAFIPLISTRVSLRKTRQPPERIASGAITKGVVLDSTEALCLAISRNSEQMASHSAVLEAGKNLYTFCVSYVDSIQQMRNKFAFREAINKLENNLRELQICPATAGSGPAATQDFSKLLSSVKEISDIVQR
Target sequence (Q13671 whole entry, looked up): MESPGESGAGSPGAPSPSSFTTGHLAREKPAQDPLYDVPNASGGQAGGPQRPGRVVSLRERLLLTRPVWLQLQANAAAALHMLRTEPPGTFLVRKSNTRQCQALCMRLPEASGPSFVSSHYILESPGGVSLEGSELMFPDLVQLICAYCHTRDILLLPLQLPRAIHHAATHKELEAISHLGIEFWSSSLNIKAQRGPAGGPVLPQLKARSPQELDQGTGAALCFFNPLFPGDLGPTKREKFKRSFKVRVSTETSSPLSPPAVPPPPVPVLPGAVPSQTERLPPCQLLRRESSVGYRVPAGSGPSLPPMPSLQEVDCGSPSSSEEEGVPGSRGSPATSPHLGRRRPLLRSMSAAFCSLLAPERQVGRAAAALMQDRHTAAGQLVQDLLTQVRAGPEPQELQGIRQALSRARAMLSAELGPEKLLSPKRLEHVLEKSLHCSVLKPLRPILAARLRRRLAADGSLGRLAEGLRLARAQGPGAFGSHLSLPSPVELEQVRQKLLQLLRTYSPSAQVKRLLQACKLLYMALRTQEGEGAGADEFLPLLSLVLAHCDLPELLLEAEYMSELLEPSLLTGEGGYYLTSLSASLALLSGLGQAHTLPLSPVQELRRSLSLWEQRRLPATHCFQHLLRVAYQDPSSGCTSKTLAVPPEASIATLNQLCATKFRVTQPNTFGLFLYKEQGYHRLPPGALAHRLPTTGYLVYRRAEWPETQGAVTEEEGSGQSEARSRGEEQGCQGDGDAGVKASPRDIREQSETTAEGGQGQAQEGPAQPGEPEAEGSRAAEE
PG9 binder = binders of HIV-1 gp120 antibody PG9, primary screen, biochemical, TR-FRET; inhibition, % at 6.7 µM; HIV-1 gp120 / PG9 antibody interaction; 360,000 tested, 0.43% active; TR-FRET gp120-PG9 antibody binding; AID 624416, 2012; in the data active means inhibition above about 8.5%
TbMetRS inhib = T. brucei MetRS inhibitors, primary screen, biochemical, luminescence. inhibition, % at 11.9 µM. purified T. brucei MetRS, ATP depletion, Kinase-Glo luminescence. AID 624268, 2012. 360,000 tested, 0.4% active. methionyl-tRNA synthetase (Trypanosoma brucei brucei);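 active means inhibition above a per-plate cutoff of the control wells' mean inhibition plus 3 SD, cut at about 5.5% in these data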;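 further: 0% = DMSO wells median and 100% = median of wells with control inhibitor compound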
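Assay system: T. brucei methionyl-tRNA synthetase, purified | Medium: HEPES buffer with MgCl2, KCl, DTT, spermine, BSA, pyrophosphatase | Compound: 11.9 µM single point | Incubation: 15 min enzyme-compound preincubation, 2 h reaction, 10 min detection, 25 °C | Measured by: Kinase-Glo luciferase luminescence reporting remaining unconsumed ATP | Measure: % inhibition normalized to control-well medians | Replication: Singlicate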
Tb MetRS conf = T. brucei MetRS inhibitors, confirmation, biochemical, luminescence; inhibition, % at 11.9 µM; shares compounds with TbMetRS inhib; 1,400 tested, 93% active; AID 624412, 2012; T. brucei MetRS enzyme, luminescence (ATP depletion); in the data active means inhibition above about 7%
Jurkat cytotox = Jurkat T cell cytotoxicity, cytotoxicity control for T. brucei MetRS inhibitor project, luminescence, high throughput. Jurkat cells viability, ATP luminescence. shares compounds with TbMetRS inhib. inhibition, % at 8.3 µM. 1,400 tested, 12% active; in the data active means inhibition above about 15%;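 further: 0% = vehicle and 100% = reference inhibitor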
TbMetRS FP orth = T. brucei MetRS inhibitors, orthogonal assay for T. brucei MetRS inhibitor project, biochemical, fluorescence polarization; inhibition, % at 11.9 µM; purified T. brucei MetRS; AID 651607, 2012; 1,400 tested, 44% active; shares compounds with TbMetRS inhib; in the data active means inhibition above about 17%;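 further: 0% = vehicle wells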
Numbers without * were called inactive; . = no result given.

SMILES	Rev-erbA mod	Rin1-Abl PPI inh	PG9 binder	TbMetRS inhib	Tb MetRS conf	Jurkat cytotox	TbMetRS FP orth
O=C(CSc1nc2ccc(Cl)cc2[nH]1)Nc1ccc2[nH]c(=O)[nH]c2c1	-4	3	0	8.3*	33*	-6	15
O=C(CSc1n[nH]c(-c2ccc(Br)cc2)n1)NC1CCCC1	-13	0	0	12*	41*	1	14
COc1ccccc1N1CCN(C(=O)C(=O)c2c[nH]c3ccccc23)CC1	7	-5	1	9.3*	27*	-2	4
Cc1ccc2nc(SCC(=O)N3CCN(C(=O)c4ccco4)CC3)[nH]c2c1	-2	-2	1	1	.	.	.
CCc1ccc(OCC(=O)NNC(=O)c2ccc(-n3cncn3)c([N+](=O)[O-])c2)cc1	4	0	-2	5.9*	35*	-8	17*
CC(C)C1CCC(C(=O)N[C@@H](Cc2ccccc2)C(=O)O)CC1 (some centres not stated)	-5	.	.	.	.	.	.
C=CCNc1cccc2c1S(=O)(=O)N[C@@H](C)CO2	4	.	0	.	.	.	.
O=C(NCc1nc2ccccc2[nH]1)c1ccc(S(=O)(=O)N2CCOCC2)cc1	2	3	1	12*	21*	1	3
CC12CN3CC(C)(CN(C1)C3c1cc(Br)ccc1O)C2=O (configuration not stated)	18	-2	1	0	.	.	.
Cc1cc(C(C)(C)C)ccc1OCCCCN1CCCC1	1	-2	1	0	.	.	.
O=C(C(=O)N1CCN(Cc2ccccc2)CC1)c1c[nH]c2ccccc12	0	-3	-1	12*	21*	-6	4
CCOC(=O)N(C)c1c(CC)nc2c(OCCOc3ccccc3)cccn12	1	0	0	0	.	.	.
O=C(CSc1nc2ccc(Cl)cc2[nH]1)N1CCN(C(=O)c2ccco2)CC1	-5	-3	-3	12*	14*	17*	12
O=c1c2cc(Cl)ccc2[nH]c(=S)n1Cc1ccccn1	7	-3	0	6.8*	16*	6	3
O=C(COc1ccc(Br)cc1Br)NC(=S)Nc1cccc(CO)c1	4	-1	-3	-1	.	.	.
COC(=O)C1=C(C)N(Cc2cccc(C(F)(F)F)c2)C(=NCc2ccc3c(c2)OCO3)NC1c1cccc(Cl)c1 (configuration not stated)	1	.	1	.	.	.	.
CC(=O)c1ccc(N2CCN(C(=O)CCCn3c(=O)[nH]c4ccc(Br)cc4c3=O)CC2)cc1	6	-3	-1	84*	104*	4	87*
CCOCC(=O)Nc1ccc2c(c1)N(S(=O)(=O)c1cccs1)CCC2	-2	3	1	0	.	.	.
O=C(NCc1cc(Cl)cc(Cl)c1)c1ccc2nc([C@H]3C[C@H](O)[C@@H](CO)O3)[nH]c2c1	3	1	0	22*	49*	-2	33*
C#Cc1ccc([C@H]2C=C(C(=O)NCc3nc4ccccc4[nH]3)O[C@@H](OCC)[C@@H]2CCCO)cc1	4	0	-2	12*	36*	3	17*
Cc1ccccc1NC(=O)Cc1nc(COC(=O)c2cc(Br)ccc2O)cs1	17	-1	2	0	.	.	.
COC(=O)NNC(=O)CCCOc1ccc(Cl)cc1Cl	-1	3	-1	2	.	.	.
CCN(C(=O)CSc1nnc(-c2c[nH]c3ccccc23)o1)C1CCS(=O)(=O)C1 (configuration not stated)	2	4	-2	7.3*	13*	-4	12
Cn1c(NCc2cccc(Br)c2)nc2ccccc21	7	-1	0	40*	53*	8	29*
Cc1cc(Cl)cc(C)c1OCCCCCn1ccnc1	3	-2	2	7.8*	19*	7	10
SMILES	Rev-erbA mod	Rin1-Abl PPI inh	PG9 binder	TbMetRS inhib	Tb MetRS conf	Jurkat cytotox	TbMetRS FP orth
COc1cc(/C=C(\C#N)c2nc3ccccc3[nH]2)ccc1Oc1ccc([N+](=O)[O-])cn1	4	-1	0	21*	63*	24*	37*
CCCCCCSc1ccc(-c2nc3ccc(Cl)cn3c2NCCCC)cc1OC	6	-2	1	0	.	.	.
O=C1N2CCc3ccccc3C2CS(=O)(=O)N1Cc1ccc(F)cc1 (configuration not stated)	-3	.	.	.	.	.	.
CN1C2CC(OC(=O)[C@H](CO)c3ccccc3)C[C@H]1[C@H]1OC21 (some centres not stated)	-8	.	.	.	.	.	.
O=C(NCc1nc2ccccc2[nH]1)C1=C[C@H](c2ccc(C(F)(F)F)cc2)C[C@H](OCc2ccc(CO)cc2)O1	7	2	-1	18*	49*	-3	30*
CCCCCCCCN1C(=O)[C@@H](CC(=O)N2CCN(C(=O)C3CC3)CC2)C[C@@]2(C(=O)OC)C1=C[C@H](C(C)C)O[C@@H]2C1CC1	-6	.	.	.	.	.	.
Cc1ncc([N+](=O)[O-])n1CC(=O)Nc1ccc(Br)cc1	0	-3	0	6.1*	14*	-6	0
CC(C)(C)C(=O)CSc1nc2ncc(Br)cc2[nH]1	-1	0	0	7.5*	18*	-1	7
O=C(c1ccc(Cl)cc1)c1c[nH]c(C(=O)NNc2cccc(Cl)n2)c1	4	1	0	22*	28*	-7	14
CCNC(=O)C1(C)CCN(C(=O)c2ccc(F)c(Cl)c2)C1 (configuration not stated)	4	-1	-2	0	.	.	.
C[C@@H]1ON(C)[C@H]2C[C@H]3c4cc(-c5ccccc5)ccc4CCN3C[C@@H]12	11	.	0	.	.	.	.
COc1cc(OC)c(OC)cc1/C=N/Nc1nc2ccccc2[nH]1	-6	-5	-18	8.7*	18*	6	31*
CNC(=O)CSc1nnc(-c2cccnc2)n1-c1ccc(C)cc1	-6	2	0	-1	.	.	.
O=C(CSc1nc2ncc(Cl)cc2[nH]1)NC1CCS(=O)(=O)C1 (configuration not stated)	-1	1	0	6.2*	22*	-7	5
Nc1nc(Cl)cc(=O)n1Cc1ccc(Cl)cc1	0	-2	1	9.4*	18*	2	4
N#Cc1nc(-c2ccccc2F)oc1N1CCN(C(=O)c2ccco2)CC1	-1	-4	0	0	.	.	.
O=C(NCCc1nc2ccccc2[nH]1)c1ccc(Cl)c([N+](=O)[O-])c1	6	-3	0	94*	100*	6	97*
O=C(C(=O)N1CCN(c2ccccc2)CC1)c1c[nH]c2ccccc12	-3	-4	0	6.7*	13*	4	3
